Relative activity data for seven compounds are collected here from ChEMBL document CHEMBL1121700, “Antiinflammatory 5,6-dihydro-11-oxodibenz[b,e]azepine-3-acetic acids” (1981).

Format in all cases: functional
One assay deals with Rattus norvegicus. In words: Antiinflammatory activity relative to phenyl butazone as 1 in rat carrageenan paw edema assay. The essentials:
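Female rats, 80–90 g, six per dose group, at least four dose levels. Test agent given orally 1 h before carrageenan injection into one hind paw, in vehicle of 0.9% NaCl, 0.5% Na carboxymethylcellulose, 0.4% polysorbate 80, 0.9% benzyl alcohol, 97.3% water. Rats killed 4 h after dosing and both hind paws weighed. Potency relative to phenylbutazone from dose-response of % weight increase of treated over untreated paw, by analysis of variance.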
(Carrageenan injected into the paw causes an acute inflammation.)

For assay [1], the species on record is Mus musculus. In words: Analgesic activity relative to aspirin as 1 in 8 mice phenylquinone writhing assay. The gist of the method: (§1)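 Male mice, 18–20 g, dosed orally with test agent in aqueous vehicle (0.9% NaCl, 0.5% Na carboxymethylcellulose, 0.4% polysorbate 80, 0.9% benzyl alcohol, 97.3% water) 20 min before intraperitoneal phenylquinone. Writhing observed over the following 10 min. Potency relative to aspirin taken from dose-response plots by analysis of variance.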
On the technique in general: In writhing tests, fewer writhes than in controls are read as antinociception.

The species entered for assay [2] is Mus musculus. In words: Analgesic activity relative to aspirin as 1 in 24 mice phenylquinone writhing assay. The essentials: as §1
The species named for assay [3] is Mus musculus. The assay is described as follows: Analgesic activity relative to aspirin as 1 in 32 mice phenylquinone writhing assay. The gist of the method: as §1
Assay [4] is filed under the species Mus musculus. The assay is described as follows: Analgesic activity relative to aspirin as 1 in 16 mice phenylquinone writhing assay. The gist of the method:
as §1

Regarding `O=C(O)Cc1ccc2c(c1)NCc1ccccc1C2=O`, the Relative activity is 29 with Rattus norvegicus and less than 0.7 in the assay listed under Mus musculus [1].
For `CC(C(=O)O)c1ccc2c(c1)N(C)Cc1ccccc1C2=O` (centres undefined), the values for the Relative activity with Rattus norvegicus and in the assay filed under Mus musculus [2] were 11 and 1, respectively.
Consider `CN1Cc2ccccc2C(=O)c2ccc(CC(=O)O)cc21`, for which the Relative activity was less than 0.2 in the assay listed under Mus musculus [3] and 7 in the assay with Rattus norvegicus.
As for `COc1ccc2c(c1)CNc1cc(CC(=O)O)ccc1C2=O`, the Relative activity in the assay with Rattus norvegicus was less than 0.1; in the assay filed under Mus musculus [1], less than 0.2.
As to `CC(=O)N1Cc2ccccc2C(=O)c2ccc(CC(=O)O)cc21`, the results for the Relative activity with Rattus norvegicus and in the assay listed under Mus musculus [1] were less than 0.3 and less than 0.2, respectively.
With `COc1ccc2c(c1)CN(C)c1cc(CC(=O)O)ccc1C2=O`, the Relative activity is given as less than 0.5 in the assay filed under Mus musculus [4] and 6.7 in the assay on Rattus norvegicus.
For the compound `CCN1Cc2ccccc2C(=O)c2ccc(CC(=O)O)cc21`, the Relative activity in the assay listed under Mus musculus [4] is on record as less than 0.2; in the assay on Rattus norvegicus it was 2.3.
